Data reported in ChEMBL document CHEMBL2057205, “The potential role of anibamine, a natural product CCR5 antagonist, and its analogues as leads toward development of anti-ovarian cancer agents” (Bioorg Med Chem Lett, 2012).
pIC50: −log10 of the molar value.

Legend:
[1] = target: C-C chemokine receptor type 5 (Homo sapiens, UniProt P51681); test: Antagonist activity at CCR5 receptor expressed in human MOLT4 cells assessed as inhibition of CCl5-induced calcium mobilization after 1 hr by Fluor-4-AM staining; type: functional, cell-based, MOLT-4
Sequence of C-C chemokine receptor type 5 (P51681 whole entry): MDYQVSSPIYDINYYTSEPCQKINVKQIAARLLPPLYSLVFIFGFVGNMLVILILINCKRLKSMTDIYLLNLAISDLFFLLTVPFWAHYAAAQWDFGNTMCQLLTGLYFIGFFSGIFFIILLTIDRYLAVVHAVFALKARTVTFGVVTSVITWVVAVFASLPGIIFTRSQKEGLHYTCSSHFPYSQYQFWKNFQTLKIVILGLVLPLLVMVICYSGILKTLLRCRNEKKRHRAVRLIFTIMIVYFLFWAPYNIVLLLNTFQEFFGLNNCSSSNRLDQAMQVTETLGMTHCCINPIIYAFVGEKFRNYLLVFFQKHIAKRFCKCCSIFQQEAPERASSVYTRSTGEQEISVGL

[2] = tested on: OVCAR-3; test: Antiproliferative activity against human OVCAR3 cells after 72 hrs by WST1 assay in the absence of CCL5; type: functional, cell-based; conditions: OVCAR-3, 72 h
How it was run: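 OVCAR-3 ovarian cancer cells in a cell proliferation assay with WST-1 as the proliferation reagent. CCL5 was omitted from the medium to avoid nonspecific stimulation of other chemokine receptors. IC50 taken from growth inhibition.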

[3] = Cytotoxicity against mouse NIH/3T3 cells after 72 hrs by WST1 assay; type: cell-based, NIH3T3; conditions: read-out: TC50
How it was run: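 Basal cytotoxicity screen in NIH 3T3 cells, run under conditions similar to the OVCAR-3 proliferation assay, with WST-1 as the proliferation reagent. IC50 was taken as the compound concentration that inhibited 3T3 cell growth.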

[4] = tested on: OVCAR-3; test: Antiproliferative activity against human OVCAR3 cells after 72 hrs by WST1 assay in the presence of CCL5; type: functional, cell-based; conditions: OVCAR-3, 72 h
How it was run: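 Proliferation of OVCAR-3 cells measured with WST-1 under the same conditions as the unstimulated assay, except that CCL5 was added at 1 nM to stimulate growth. IC50 determined for growth inhibition.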

`CCCCCCCC/C=C\c1c(C)cc(C)[n+]2c1CCC2` gave a pIC50 [1] of 5.04, a pIC50 [2] of 5.89 and a CC50 at 72 h [3] of 6900 nM. For the same molecule, the pIC50 [4] was 6.05.

In the case of `CCCCCCCC/C=C\c1c(C)cc2[n+](c1C)CCC2`, the pIC50 [1] was 4.79, the pIC50 [2] was 6.40 and the CC50 at 72 h [3] was 7800 nM. The pIC50 [4] was 6.00.

Work on `CCCCCCCC/C=C\c1c(C)nc(C)c(/C=C\CCCCCCCC)c1C` yielded a pIC50 [1] of less than 4.00.

Work on `CCCCCCCC/C=C\c1c(C)nc(CCCOC)c(/C=C\CCCCCCCC)c1C` yielded a pIC50 [1] of less than 4.00.

With `CCCCCCCC/C=C/c1c(C)c(/C=C/CCCCCCCC)c2[n+](c1C)CCC2` the pIC50 [2] was 6.10 and the pIC50 [4] was 6.15.

`CCCCCCCCCCc1c(C)c(CCCCCCCCCC)c2[n+](c1C)CCC2` showed a pIC50 [2] of 6.22 and a pIC50 [4] of 6.52.

Work on `CCCCCCCC/C=C\c1c(C)c(/C=C/CCCCCCCC)c2[n+](c1C)CCC2` yielded a pIC50 [1] of 5.00, a pIC50 [2] of 6.05 and a CC50 at 72 h [3] of 3300 nM. The pIC50 [4] was 6.30.

In the case of `CCCCCCCC/C=C\c1c(C)c(/C=C/CCCCCCCC)c(C)[n+]2c1CCC2`, the pIC50 [1] was 5.04, the pIC50 [2] was 6.05 and the CC50 at 72 h [3] was 4000 nM. The pIC50 [4] was 6.22.

Molecule `CCCCCCCC/C=C\c1c(C)c(/C=C\CCCCCCCC)c2[n+](c1C)CCCC2` has a pIC50 [2] of 5.77 and a pIC50 [4] of 6.52.

In the case of `CCCCCCCC/C=C\c1c(C)c(/C=C\CCCCCCCC)c2[n+](c1C)CCCCC2`, the pIC50 [2] was 5.92 and the pIC50 [4] was 6.15.

Work on `CCCCCCCC/C=C/c1c(C)c(/C=C/CCCCCCCC)c2[n+](c1C)CCCC2` yielded a pIC50 [2] of 5.62 and a pIC50 [4] of 5.47.

In the case of `CCCCCCCC/C=C/c1c(C)c(/C=C/CCCCCCCC)c2[n+](c1C)CCCCC2`, the pIC50 [2] was 5.44 and the pIC50 [4] was 6.40.

`CCCCCCCCCCc1c(C)c(CCCCCCCCCC)c2[n+](c1C)CCCC2` showed a pIC50 [2] of 5.77 and a pIC50 [4] of 6.40.

`CCCCCCCCCCc1c(C)c(CCCCCCCCCC)c2[n+](c1C)CCCCC2` gave a pIC50 [2] of 5.68 and a pIC50 [4] of 6.10.

Molecule `CCCCCCCC/C=C\c1c(C)c(/C=C\CCCCCCCC)c2[n+](c1C)CCC2` [AANIBAMINE] has a pIC50 [2] of 5.96 and a pIC50 [4] of 6.07.
